From PubChem BioAssay
Most compounds without a hit are left out; they make up all but 6.7% or so of the library.
GRIN3A LBD mod: modulates the human NR3A ligand-binding domain; NR3A LBD differential scanning fluorimetry, Tm shift; 0% = protein alone, 100% = glycine-bound protein; Tm shift relative to glycine control, % at 25 µM; 2.5% of 340,000 active;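 active = melting temperature shift of at least 10% of the positive control shift, at one fixed dose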
Beta apoptosis: beta cell apoptosis inhibition | 0.8% of 300,000 active | protection from apoptosis, % (no concentration beside the values) | INS-1E cytokine-induced death, ATP luminescence, 48 h; percent of positive-control rescue, neutral wells zero;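 active = Every replicate reaches about 75%, or at least half do and their mean reaches it too, limit read from the data; inconclusive = At least half of replicates reach the limit but their mean does not; inactive = Under half of replicates reach the limit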;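 note: 0% = cytokine-treated negative control wells and 100% = positive control rescue; higher means more ATP so stronger rescue from cytokine killing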
CSC inhib: blocks cancer stem cells; cancer stem cell-like cells viability, luminescence; inhibition, % at 7.5 µM; 1.1% of 300,000 active; in the data active = inhibition above about 75%; inconclusive = no clear call, values can overlap the other calls; tested in HMLE shEcad cells
CHOP inhibitor: CHOP inhibition in unfolded protein response; CHO-K1 CHOP-promoter luciferase, tunicamycin-induced, 15-18 h; inhibition, % at 10 µM; 3.8% of 220,000 active; AID 2732;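 active = compounds that reduced the stress-induced luciferase reporter signal by more than about 70% of percent inhibition, limit read from the data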;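 note: 0% = tunicamycin plus vehicle and 100% = wells without tunicamycin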
T cruzi repl: T. cruzi replication inhibition. T. cruzi beta-gal in NIH3T3, luminescence, 90 h. inhibition, % (test concentration not listed). 1.4% of 300,000 active;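 active = mean inhibition across valid replicates above about 55%, limit read from the data; inconclusive = mean below that limit but half or more replicates reach it; inactive = mean below it, under half of replicates reach it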;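 note: signal also drops with host cell toxicity which is not excluded here; 0% = plate median of DMSO wells and 100% = zero luminescence signal; higher percent means less beta-gal luminescence so fewer parasites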
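Material: NIH/3T3 host cells with β-galactosidase reporter T. cruzi; Input: 5,000 host fibroblasts per well; Medium: DMEM, 2% fetal bovine serum; Compound: 50 nL DMSO compound solution per well; Schedule: 3 h host attachment, then at least 90 h co-culture; Detection: luminescent β-galactosidase signal after 60 min lysis.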
PREPL inh: inhibits the human prolyl oligopeptidase-like enzyme | Q4J6C6 | AID 2751 | 0.68% of 320,000 active | inhibition, % at 5.96 µM | recombinant PREPL, fluorescence polarization activity-based probe; in the data active = inhibition above about 43%;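 note: 0% = enzyme with DMSO and 100% = wells lacking enzyme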
* marks the source's active call; other numbers are inactive results.

For COc1ccc(C2=NC(=O)/C(=C\c3cc(OC)c(OC)c(OC)c3)O2)cc1 the results were GRIN3A LBD mod 1, Beta apoptosis -1, CSC inhib -2, CHOP inhibitor 89* and PREPL inh -4.
`CCC1CN(C(=O)N2CCC(C(=O)NCCc3ccc(OC)cc3OC)CC2)c2ccccc2O1` (centres undefined) gave GRIN3A LBD mod 0, Beta apoptosis 4, CSC inhib -9, T cruzi repl 24 and PREPL inh 0.
`FC(F)(F)c1cnc(COc2ccc(Cl)cc2Cl)c(Cl)c1` gave GRIN3A LBD mod 15*, CSC inhib 11, CHOP inhibitor 56, T cruzi repl -1 and PREPL inh 1.
Screening C=CCc1cc(Cl)ccc1OCCCNC(C)C returned GRIN3A LBD mod 2, Beta apoptosis 10, CSC inhib 17, CHOP inhibitor 15, T cruzi repl 47 and PREPL inh 6.
CC(=O)Nc1ccc(Nc2ncnc3c2cnn3-c2ccc(C)cc2C)cc1 was read as GRIN3A LBD mod -2, Beta apoptosis 2, CSC inhib -7, CHOP inhibitor 65, T cruzi repl 6 and PREPL inh 11.
CCOC(=O)N1CCN(c2ccc(C(=O)c3cccc(F)c3)cc2)CC1 was read as GRIN3A LBD mod -2, Beta apoptosis -2, CSC inhib 76*, CHOP inhibitor 11, T cruzi repl -1 and PREPL inh 11.
Screening COc1cc(CN2CCCC(C(=O)c3ccc4c5c(cccc35)CC4)C2)cc(OC)c1O (centres undefined) returned GRIN3A LBD mod -13, Beta apoptosis 3, CSC inhib 2, CHOP inhibitor -18, T cruzi repl -14 and PREPL inh -79.
COc1ccc(/C=N\NC(=O)c2cccc(F)c2)cc1COc1ccccc1 was read as GRIN3A LBD mod 16*, Beta apoptosis 0, CSC inhib 60, T cruzi repl 12 and PREPL inh -45.
Screening CCOc1ccc(NS(=O)(=O)c2cc(NC(=O)c3ccc(C)cc3)ccc2Cl)cc1 returned GRIN3A LBD mod 15*, Beta apoptosis 28, CSC inhib 60, CHOP inhibitor 51, T cruzi repl 13 and PREPL inh 2.
Screening COc1cccc(CN(CCC(C)C)S(=O)(=O)c2cc(Br)ccc2Br)c1 returned GRIN3A LBD mod 15*.
For CN(C)c1ccc(/C=N/NC(=O)c2nnn(-c3nonc3N)c2CN(C)c2ccccc2)cc1 the results were GRIN3A LBD mod 15*, Beta apoptosis 3, CSC inhib -2, T cruzi repl -4 and PREPL inh 18.
For CCN1CCN(S(=O)(=O)c2ccc(Cl)c(C(=O)NCc3nc4ccccc4[nH]3)c2)CC1 the results were GRIN3A LBD mod 0 and PREPL inh 13.
Screening Cc1cc(NC(=O)c2cc3cccc([N+](=O)[O-])c3[nH]2)ccc1F returned GRIN3A LBD mod 29*, Beta apoptosis -4, CSC inhib -3, CHOP inhibitor -6, T cruzi repl 34 and PREPL inh 23.
Screening CCOc1ccc(C(Nc2cccnc2)c2cc(Cl)c3cccnc3c2O)cc1 (centres undefined) returned GRIN3A LBD mod -1, Beta apoptosis 86*, CSC inhib 3, CHOP inhibitor 54, T cruzi repl -1 and PREPL inh 2.
`O=C(Cc1ccc2c(c1)OCCO2)Nc1cc(C(F)(F)F)ccc1N1CCOCC1` gave GRIN3A LBD mod 1.
For COc1ccc(-c2n(Cc3ccccc3)c3ccccc3[n+]2Cc2ccccc2)cc1 the results were GRIN3A LBD mod 1, Beta apoptosis 113*, CSC inhib 25, CHOP inhibitor -2, T cruzi repl 45 and PREPL inh 27.
`CCCSc1ccc([C@@H]2[C@H]3C(=O)N(CC)C(=O)[C@H]3[C@]3(C(=O)OC)CCCCN23)cc1` gave GRIN3A LBD mod -3, Beta apoptosis -1, CSC inhib 11, T cruzi repl 22 and PREPL inh -6.
Screening CCCc1nc(SCC(=O)c2ccccc2)c2c(=O)n(C)c(=O)n(C)c2n1 returned GRIN3A LBD mod -1, Beta apoptosis 29, CSC inhib 15, CHOP inhibitor 74*, T cruzi repl 33 and PREPL inh -2.
For Cc1sc2c(c1C)C(O)=C(C(=O)Nc1ccccc1)S(=O)(=O)N2C the results were GRIN3A LBD mod -2, Beta apoptosis 1, CSC inhib 3, CHOP inhibitor 3, T cruzi repl -7 and PREPL inh 5.
